Data set [1] concerns Mus musculus. In words: Anticonvulsant activity in ip dosed albino mouse assessed as protection against MES-induced seizures after 4 hrs. The format is functional. A digest of the protocol: (§1)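 Male albino mice (20-25 g) given test compounds i.p., suspended in 30% PEG 200, at 0.01 ml/g body weight, at 30, 100 and 300 mg/kg to 1–6 animals. Seizure protection checked 0.5 h and 4 h after dosing. Value is the minimal dose protecting 50% or more of animals.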

Data set [2] deals with Mus musculus. In words: Anticonvulsant activity in ip dosed albino mouse assessed as protection against scPTZ-induced seizures after 0.5 hrs. Format: functional. A digest of the protocol:
as §1

Data set [3] is described as follows: Neurotoxicity against ip dosed albino mouse assessed as inability of animal to maintain equilibrium on rod for 1 min after 0.5 hrs by rotarod test. The conditions noted are these: in vivo. On the technique in general: In the rotarod test animals must keep their balance on a rotating rod.
The test system of data set [4] is Mus musculus. The experiment in a line: Anticonvulsant activity in ip dosed albino mouse assessed as protection against MES-induced seizures after 0.5 hrs. Format: functional. An outline of the steps:
as §1

Data set [5] can be described thus: Neurotoxicity against ip dosed albino mouse assessed as inability of animal to maintain equilibrium on rod for 1 min after 4 hrs by rotarod test. The conditions noted are these: in vivo.
The subject of data set [6] is Mus musculus. The experiment in a line: Anticonvulsant activity in ip dosed albino mouse assessed as protection against scPTZ-induced seizures after 4 hrs. The format is functional. A digest of the protocol: as §1
Data set [7] relates to Mus musculus. The experiment in a line: Reduction of immobility time in albino Swiss mouse at 100 mg/kg, ip pretreated for 1 hrs by forced swimming test. The format is functional. The settings on record: route intraperitoneal.

The source made the active and inactive calls. The calls are words filed in the database; no cut-off is given here.

One may read the ED50 as the dose at which the effect has come halfway, by size or by number of responders. For the molecule `Cc1ccc(/C=C2/N=C(c3ccccc3)N(C(=O)Cc3ccc(Cl)cc3)NC2=O)cc1`, the ED50 in the data set on Mus musculus [1] is 300 mg/kg; in the data set on Mus musculus [2], 100 mg/kg; in the data set with Mus musculus [4], 100 mg/kg; in the data set on Mus musculus [6], 300 mg/kg. For the same molecule, the TD50 at 0.5 h in data set [3] turned out to be 300 mg/kg. Moreover, the TD50 at 4 h in data set [5] was 300 mg/kg.

Regarding `O=C1NN(C(=O)c2ccc(F)cc2)C(c2ccccc2)=N/C1=C/c1ccc(O)cc1`, the ED50 entry in the data set with Mus musculus [1] and with Mus musculus [6] was “inactive” throughout. The ED50 with Mus musculus [2] and with Mus musculus [4] was 300 mg/kg in each case.

On to `COc1ccc(/C=C2/N=C(c3ccccc3)N(C(=O)c3ccc(Cl)cc3)NC2=O)cc1`, for which, in the data set on Mus musculus [1], the ED50 result was “inactive”. The ED50 with Mus musculus [2] is 100 mg/kg; in the data set with Mus musculus [4], 100 mg/kg; in the data set on Mus musculus [6] it was 300 mg/kg. For the same molecule, in data set [3], the TD50 at 0.5 h amounted to 300 mg/kg. For the same molecule, the TD50 at 4 h in data set [5] came out at 300 mg/kg.

For `Cc1ccc(C(=O)N2NC(=O)/C(=C\c3ccc(O)cc3)N=C2c2ccccc2)cc1`, the ED50 in the data set with Mus musculus [1] worked out at 100 mg/kg; with Mus musculus [2], 100 mg/kg; in the data set on Mus musculus [4], 30 mg/kg; with Mus musculus [6], 300 mg/kg. Moreover, in the data set on Mus musculus [7], the Time was determined as 147.33 s.

Regarding `CCCC(CCC)C(=O)[O-].[Na+]` [VALPROATE SODIUM], the ED50 with Mus musculus [2] amounted to 300 mg/kg. Further, in the data set on Mus musculus [6], the ED50 result was “inactive”.

Take `Cc1ccc(/C=C2/N=C(c3ccccc3)N(C(=O)c3ccc(C)cc3)NC2=O)cc1`: the 50% effective dose (ED50) came out at 100 mg/kg in the data set with Mus musculus [1], 30 mg/kg in the data set on Mus musculus [2], 100 mg/kg in the data set on Mus musculus [4] and 30 mg/kg with Mus musculus [6]. Also, the TD50 at 0.5 h in data set [3] turned out to be 300 mg/kg. The Time in the data set with Mus musculus [7] is 145.83 s.

As to `O=C1NN(C(=O)c2ccc(Cl)cc2)C(c2ccccc2)=N/C1=C/c1ccccc1`, the ED50 in the data set on Mus musculus [1] amounted to 300 mg/kg; in the data set on Mus musculus [2], 100 mg/kg; in the data set with Mus musculus [4] it was 100 mg/kg; in the data set on Mus musculus [6] it was 300 mg/kg. For the same molecule, the TD50 at 0.5 h in data set [3] came out at 300 mg/kg. The TD50 at 4 h in data set [5] is 300 mg/kg.

For the molecule `Cc1ccc(/C=C2/N=C(c3ccccc3)N(C(=O)c3ccc(Cl)cc3)NC2=O)cc1`, the ED50 in the data set with Mus musculus [1] came to 300 mg/kg; in the data set with Mus musculus [2], 100 mg/kg; in the data set with Mus musculus [4], 100 mg/kg; in the data set on Mus musculus [6], 100 mg/kg.

For `NC(=O)N1c2ccccc2C=Cc2ccccc21` [CARBAMAZEPINE], the Time with Mus musculus [7] is recorded as 169 s.

As to `O=C1NC(=O)C(c2ccccc2)(c2ccccc2)N1` [PHENYTOIN], the ED50 in the data set on Mus musculus [1] and in the data set with Mus musculus [4] was 30 mg/kg each time.

With `COc1ccc(/C=C2/N=C(c3ccccc3)N(C(=O)c3ccc(C)cc3)NC2=O)cc1`, the ED50 in the data set on Mus musculus [1] is 100 mg/kg; in the data set with Mus musculus [2], 30 mg/kg; in the data set on Mus musculus [4], 100 mg/kg; in the data set on Mus musculus [6] it was 30 mg/kg. Further, in data set [3], the TD50 at 0.5 h amounted to 300 mg/kg. Also, in data set [5], the TD50 at 4 h was determined as 300 mg/kg. Also, the Time in the data set on Mus musculus [7] amounted to 151.5 s.

On to `Cc1ccc(/C=C2/N=C(c3ccccc3)N(C(=O)COc3ccccc3)NC2=O)cc1`, for which the ED50 in the data set with Mus musculus [1], in the data set with Mus musculus [2] and with Mus musculus [4] was 300 mg/kg in each case. For the same molecule, the ED50 result in the data set on Mus musculus [6] was “inactive”.

Take `O=C1NN(C(=O)c2ccccc2Cl)C(c2ccccc2)=N/C1=C/c1ccccc1Cl`: the ED50 in the data set with Mus musculus [1] is 30 mg/kg; in the data set on Mus musculus [2], 30 mg/kg; with Mus musculus [4], 30 mg/kg; in the data set on Mus musculus [6] it was 100 mg/kg. For the same molecule, in data set [3], the TD50 at 0.5 h worked out at 300 mg/kg. In addition, the TD50 at 4 h in data set [5] came to 300 mg/kg. In addition, the Time in the data set on Mus musculus [7] was found to be 148.17 s.

The values above are taken from ChEMBL document CHEMBL1240430, “Design & synthesis of 2-(substituted aryloxy)-5-(substituted benzylidene)-3-phenyl-2,5-dihydro-1H-[1,2,4] triazin-6-one as potential anticonvulsant agents” (Eur J Med Chem, 2010).
